A selection: hits, their analogues and other compounds. The true share with any hit is near 2.6%.
Platelet DG rel: platelet dense granule release activity; human platelet-rich plasma, SFLLRN dense granule ATP release, luminescence; inhibition, %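 (compounds screened at 7.5 µM in platelet-rich plasma)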; actives 0.22% (n = 300,000);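 active = mean replicate score, as percent of positive control, at or above 50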
SENP8 block-1: SENP8 protease inhibition | inhibition, % at 10 µM | purified SENP8, Z-RLRGG-aminoluciferin cleavage, luminescence | Q96LD8 | actives 1.2% (n = 330,000); in the data active = inhibition above about 50%
SENP7 inh: SENP7 protease inhibition | Q9BQF6 | inhibition, % at 5 µM | recombinant SENP7, Z-RLRGG-aminoluciferin luminescence, 40 min | actives 1.5% (n = 330,000);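 active = inhibition above about 50% at the single test dose, limit read from the data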;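 also: plate controls were DMSO with enzyme for no effect and no enzyme buffer wells for full effect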
SENP8 block-2: blocks human SENP8 cleavage of Nedd8 substrate; Q96LD8; recombinant SENP8, Nedd8 substrate fluorescence; inhibition, % at 20 µM; actives 0.64% (n = 360,000); AID 602440; in the data active = inhibition mostly above about 40%, no sharp cut-off; inactive = mostly below about 27%
SENP6 block: SENP6 protease inhibition; Q9GZR1; Recombinant SENP6 catalytic domain, aminoluciferin luminescence; inhibition, % at 10 µM; actives 1.8% (n = 330,000);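 active = inhibition above about 50% at the single tested dose, limit read from the data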;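 also: plate controls were DMSO wells with enzyme for no effect and DMSO wells lacking enzyme for full effect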
Target sequence (Q9GZR1 628-1112 limits assumed): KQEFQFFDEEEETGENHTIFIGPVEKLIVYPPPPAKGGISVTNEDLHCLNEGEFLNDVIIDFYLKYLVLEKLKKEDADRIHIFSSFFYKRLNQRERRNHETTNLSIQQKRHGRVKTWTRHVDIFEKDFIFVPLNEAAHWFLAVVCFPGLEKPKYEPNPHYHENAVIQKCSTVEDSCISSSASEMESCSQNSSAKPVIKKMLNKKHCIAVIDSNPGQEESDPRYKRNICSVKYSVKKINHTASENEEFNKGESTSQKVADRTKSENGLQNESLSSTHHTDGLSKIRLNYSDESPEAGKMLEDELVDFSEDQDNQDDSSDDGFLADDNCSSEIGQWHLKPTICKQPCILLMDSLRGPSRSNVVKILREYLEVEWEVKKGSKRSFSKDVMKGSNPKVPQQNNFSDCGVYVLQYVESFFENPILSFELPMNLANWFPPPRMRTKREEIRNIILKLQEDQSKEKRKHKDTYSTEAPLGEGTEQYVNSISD
SENP1 FRET inh: blocks the human SENP1 SUMO protease catalytic domain. recombinant SENP1 catalytic domain, CyPet-SUMO1-YPet FRET cleavage. AID 624204. inhibition, % at 10 µM. actives 0.21% (n = 360,000);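 active = inhibition at least 30% at 10 µM, raw YFP signal under a set limit, fluorescence ratio 0.5 to 1.5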;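 also: 0% = enzyme with DMSO and 100% = no enzyme wells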
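Assay system: hSENP1 catalytic domain, recombinant. Amount: SENP1 enzyme, 20 pM final. Schedule: 50 min reaction, RT, dark. Technique: FRET, CFP and YFP emission. Control set: no-enzyme wells low, DMSO-plus-enzyme wells high control.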
Starred values were filed as active, the others as inactive; x = no result given.

SMILES	Platelet DG rel	SENP8 block-1	SENP7 inh	SENP8 block-2	SENP6 block	SENP1 FRET inh
O=C1C(N2CCOCC2)=C(n2nnc3ccccc32)C(=O)c2ccccc21	-2	74*	35	76*	76*	0
COc1ccc(Nc2nc(N)c([N+](=O)[O-])c(N3CCOCC3)n2)cc1	-2	-7	8	23	-14	1
O=C(/C=C/c1cccs1)N1CCc2ccccc21	21	93*	98*	33	-3	1
Cc1ccc2nc(-c3cc(-c4ccccc4)no3)cn2c1	0	32	90*	-233	44	-1
O=C1NC(=S)S/C1=C\c1cc2ccccc2nc1N1CCCCC1	-1	25	0	8	28	76*
Cc1cccc(N2C(=O)c3ccc(C(=O)Nc4ccccn4)cc3C2=O)c1	2	-10	-18	11	6	3
COC(=O)c1cc(S(=O)(=O)N2CCN(C(=O)c3ccco3)CC2)cn1C	8	-1	5	10	-1	0
O=C(Nc1ccc2[nH]c(=O)[nH]c2c1)Nc1ccc(F)cc1F	8	-9	-2	-1	-11	-41
Cc1ccc(N=C2NC(=O)/C(=C/c3cccn3C)S2)c(C)c1	14	-12	-6	14	-12	-38
CC(OC(=O)CNC(=O)C12CC3CC(CC(C3)C1)C2)C(=O)Nc1ccc(N2CCOCC2)cc1 (stereo unspecified)	85*	4	-1	35	-2	1
CC(C)CC(CO)N1CCN(C(=O)c2ccc(Cl)c(Cl)c2)CCC1=O (stereo unspecified)	9	-11	-4	20	-18	-1
COc1ccc(/C=N/Nc2cc(OC)ncn2)cc1	52*	x	x	10	x	1
Cc1ccccc1NC1=C(C(=O)c2ccccc2)N(C)S(=O)(=O)c2ccccc21	1	1	5	43*	-11	22
O=C(Cn1cccc1)N1CCN(c2ccc(F)cc2)CC1	56*	5	-2	8	-10	0
CN(C)c1ccc(N=Nc2ccccc2C(=O)OCC(=O)NCC2CCCCC2)cc1	-6	-3	-4	50*	20	6
COc1ccc(/C=C2/C(=O)N(c3cccc(F)c3)N=C2C)c(OC)c1	-2	-2	49	41*	20	1
Cc1cc(C(=O)Nc2nc3ccc(Cl)cc3s2)nn1C	-8	-4	48	-8	-7	-1
O=[N+]([O-])c1ccc(S(=O)(=O)Nc2nc(-c3ccccc3)cs2)cc1	4	1	0	10	22	2
COc1ccc(NC(=O)c2ocnc2C)cc1OC	2	-16	-3	12	-1	2
O=C(O)C1CCCCN1C(=O)c1ccc(S(=O)(=O)N2CCCC2)cc1 (stereo unspecified)	x	-3	-6	2	2	2
Cc1c(C(C)(C)C)s/c(=N/S(=O)(=O)c2ccccc2)n1C	-10	-11	3	11	-10	-1
Cc1ccc2nc(-c3ccc(NC(=O)CCN4C(=O)c5ccccc5C4=O)cc3)sc2c1	-44	51*	-4	-377	74*	-19
O=C(NCCC1=CCCCC1)NC1CCCCC1	54*	1	2	11	17	1
Cc1nc(N2CCC(C)CC2)c2oc3ccccc3c2n1	60*	-8	-11	-49	-14	-1
C/C(=N\NC(=O)c1cc(-c2cccnc2)nc2ccccc12)c1ccc(O)cc1O	-19	-3	8	16	1	49*
SMILES	Platelet DG rel	SENP8 block-1	SENP7 inh	SENP8 block-2	SENP6 block	SENP1 FRET inh
COc1cccc(-c2nc(N3CCCCC3C)c3ccccc3n2)c1O (stereo unspecified)	-4	0	9	47*	-1	3
CCOc1ccc(Nc2nc3ccccc3n2C)cc1	4	5	-2	21	-8	1
COc1ccc(CCN2CCCn3c2nc2c3c(=O)n(CC(N)=O)c(=O)n2C)cc1OC	-14	-7	-4	11	-16	1
CCSc1nnc(NC(=O)c2ccccc2C)s1	4	36	44	2	55*	2
c1ccc2[nH]c(-c3ccnc4ccccc34)nc2c1	-2	-11	-7	-388	-27	-1
CCN(CC)c1ccc(NC(=O)CSc2ccsc2[N+](=O)[O-])c(C)c1	5	3	6	46*	7	3
CCCCNC(=O)Nc1ccc(Br)cn1	53*	-9	7	19	-10	1
CC(C)(C)NC(=O)CSc1nnc(NC(=O)c2ccccc2Cl)s1	-7	0	1	-3	-6	1
N#C/C(=C\c1cc([N+](=O)[O-])c(N2CCCCC2)cc1N1CCCCC1)c1nn(-c2ccccc2)c(N)c1C#N	x	2	4	50*	19	5
CSc1ncccc1C(=O)Nc1nc2ccc(Oc3ccccc3)cc2s1	8	90*	95*	-159	94*	-1
CCCC(=O)c1c(NCCO)cc(C)oc1=O	3	0	5	28	-1	3
Cc1ccc(CNC(=O)c2ccc(N3CCC4(CC3)CC(c3ccccc3)=NO4)c([N+](=O)[O-])c2)cc1	-5	-1	-4	10	2	0
Cn1c(O)c(N=NC(=O)CNC(=O)c2ccccc2)c2ccccc21	0	6	1	10	-22	1
CC1CC(C)(C)Nc2ccc(N=O)cc21 (stereo unspecified)	4	x	x	45*	x	-5
Cc1ccc(S(=O)(=O)N2CCCC2CNC(=O)C(=O)NCc2ccc3c(c2)OCO3)cc1 (stereo unspecified)	x	x	x	-17	x	1
CCN(CC)C(=O)C1=C(C)N(CCC2=CCCCC2)C(=O)C(CC(=O)NCCCN(C)C)C1 (stereo unspecified)	x	x	x	7	x	0
O=C(Cc1ccc(NS(=O)(=O)c2ccc(F)cc2)cc1)NCc1cccnc1	-3	-2	5	8	-14	2
O=C(c1cnn(-c2ccccc2)c1)c1ccccc1O	12	81*	87*	7	85*	-3
CO/N=C/C(=N\Nc1ccc(C)cc1)C(=O)c1ccc(OC)cc1	11	-1	-6	51*	-3	-3
Cc1ccc(S(=O)(=O)NC(=O)c2ccc(-c3ccc(-c4ccccc4)cc3)o2)c(C)c1	-1	5	-5	x	11	x
CCOC(=O)C(OC(=O)c1sc(=S)n(C)c1C)C(C)=O (stereo unspecified)	50*	7	-4	18	-12	2

From PubChem BioAssay
